The source of these data is ChEMBL document CHEMBL3244181, “Synthesis and biological activity of cocaine analogues. 2. 6H-[2]Benzopyrano[4,3-c]pyridin-6-ones” (J Med Chem, 1979).

Structures are written as SMILES.

Test [1] is described as follows: Inhibition of [3H]norepinephrine reuptake at norepinephrine transporter in CD Charles River albino rat brain synaptosomes after 5 mins by scintillation counting analysis. The format is subcellular. The gist of the method: (§1)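 Synaptosomes were taken from the 0.8/1.2 M sucrose gradient interface and resuspended in Krebs Ringer phosphate with pargyline (1.6 mg/100 mL) and glucose (237 mg/100 mL). They were incubated with unlabelled norepinephrine and [3H]norepinephrine for 5 min at 30 °C, quenched with cold buffer, and pelleted at 10000g. Pellet counts, minus post-incubation tracer blanks, gave % inhibition as (control − sample)/control cpm.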

The species entered for test [2] is Rattus norvegicus. The test is described as follows: Inhibition of [3H]norepinephrine reuptake at norepinephrine transporter in CD Charles River albino rat brain synaptosomes at 10^-5 M after 5 mins by scintillation counting analysis. The format is subcellular. In outline:
as §1

The target in test [3] is Sodium-dependent serotonin transporter (Homo sapiens) (UniProt P31645). Kind of test: Inhibition of serotonin reuptake at SERT (unknown origin) at 10^-5 M.
Sodium-dependent serotonin transporter (Homo sapiens), sequence (P31645 whole entry, looked up): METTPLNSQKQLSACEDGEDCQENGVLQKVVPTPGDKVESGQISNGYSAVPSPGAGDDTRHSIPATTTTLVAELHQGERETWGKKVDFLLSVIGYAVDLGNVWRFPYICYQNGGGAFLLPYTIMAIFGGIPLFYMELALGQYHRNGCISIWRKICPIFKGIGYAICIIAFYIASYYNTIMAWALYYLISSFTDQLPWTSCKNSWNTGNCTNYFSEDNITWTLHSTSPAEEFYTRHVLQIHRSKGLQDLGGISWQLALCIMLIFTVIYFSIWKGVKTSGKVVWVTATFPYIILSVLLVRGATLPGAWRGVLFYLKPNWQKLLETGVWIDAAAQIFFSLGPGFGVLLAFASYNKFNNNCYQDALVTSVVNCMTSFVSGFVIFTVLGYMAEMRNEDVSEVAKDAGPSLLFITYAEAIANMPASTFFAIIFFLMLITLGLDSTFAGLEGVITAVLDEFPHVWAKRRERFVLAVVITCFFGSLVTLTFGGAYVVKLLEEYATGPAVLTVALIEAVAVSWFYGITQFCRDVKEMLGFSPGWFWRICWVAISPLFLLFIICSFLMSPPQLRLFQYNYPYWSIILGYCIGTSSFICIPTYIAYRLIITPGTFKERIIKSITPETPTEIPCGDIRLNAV
In test [4] the target is Sodium-dependent dopamine transporter (Homo sapiens) (UniProt Q01959). Kind of test: Inhibition of dopamine reuptake at DAT (unknown origin) at 10^-5 M.
Sodium-dependent dopamine transporter (Homo sapiens), sequence (Q01959 whole entry): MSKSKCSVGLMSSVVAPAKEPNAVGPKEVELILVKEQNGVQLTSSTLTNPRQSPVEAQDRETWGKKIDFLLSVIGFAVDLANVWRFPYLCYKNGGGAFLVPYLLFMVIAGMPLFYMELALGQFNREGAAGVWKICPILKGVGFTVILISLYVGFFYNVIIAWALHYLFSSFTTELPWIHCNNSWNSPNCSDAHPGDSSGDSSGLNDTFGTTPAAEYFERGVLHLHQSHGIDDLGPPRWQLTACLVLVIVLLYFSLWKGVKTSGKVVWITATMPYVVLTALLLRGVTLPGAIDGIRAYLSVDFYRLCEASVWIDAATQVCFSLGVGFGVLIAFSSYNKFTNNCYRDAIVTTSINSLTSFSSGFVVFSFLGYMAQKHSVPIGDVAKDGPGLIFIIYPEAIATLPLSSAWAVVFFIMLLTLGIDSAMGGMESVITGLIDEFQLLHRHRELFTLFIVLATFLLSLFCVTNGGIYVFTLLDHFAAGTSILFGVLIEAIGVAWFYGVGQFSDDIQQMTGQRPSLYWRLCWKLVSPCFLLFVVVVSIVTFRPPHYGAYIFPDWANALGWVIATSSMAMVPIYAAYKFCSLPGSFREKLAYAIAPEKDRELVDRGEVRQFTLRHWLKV
Test [5] is filed under the species Rattus norvegicus. The test is described as follows: Inhibition of [3H]norepinephrine reuptake at norepinephrine transporter in rat brain at 10^-5 M by scintillation counting analysis. The format is tissue-based.

In general, IC50 refers to the point on the concentration scale where inhibition reaches its midpoint. As a reminder, the inhibition is the share of the control response that was lost under treatment. Low values mean a response near the control, high ones a response far below the control.

In test [1], `CN1[C@@H]2CC[C@H]1C[C@H](OC(=O)c1ccccc1)C2` yielded an IC50 of 5.6 µM.
Still for that read-out and setting: in the case of `CN1CCc2oc(=O)c3ccccc3c2C1` it was 320 µM.
`CN1CC[C@H]2OC(=O)c3ccccc3[C@H]2C1` (relative stereo): it took 650 µM to reach half-maximal inhibition in test [1] (IC50). The compound also gave an inhibition in the test listed under Rattus norvegicus [2] of 0%.
`CN1CC[C@H]2OC(=O)c3ccccc3[C@@H]2C1` (relative stereo) returned an IC50 in test [1] of 320 µM. Further, the inhibition in the test filed under Rattus norvegicus [2] was 36%; in test [3], 0%; in test [4] it was 3%; in the test listed under Rattus norvegicus [5] it was 11%.
In test [1], `COC(=O)[C@H]1[C@@H](OC(=O)c2ccccc2)C[C@@H]2CC[C@H]1N2C` [COCAINE] had an IC50 of 0.575 µM.
